Measurements reported in ChEMBL document CHEMBL2412955, “Synthesis and antibacterial activities of N-substituted-glycinyl 1H-1,2,3-triazolyl oxazolidinones” (2013).
Values after ≈ are worked out from the molar mass of the structure shown.

Experiments:
Assay type in all cases: functional
Streptococcus pneumoniae = assay: Antibacterial activity against penicillin-resistant Streptococcus pneumoniae after 18 hrs by NCCLS agar dilution method
Outline: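 Agar dilution was run on Mueller-Hinton agar supplemented with 5% sheep blood, with drug dilutions from 0.12 to 64 µg/ml. Test compounds were dissolved in 80% DMSO in water. Final inoculum was 10^7 CFU/ml, incubated at 35 °C for 18 h. MIC was the lowest concentration preventing visible growth.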

Staphylococcus [1] = assay: Antibacterial activity against methicillin-susceptible coagulase-negative Staphylococcus after 18 hrs by NCCLS agar dilution method
Outline: (§1)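 Clinical isolates were tested by agar dilution on Mueller-Hinton agar with drug dilutions from 0.12 to 64 µg/ml. Test compounds were dissolved in 80% DMSO in water. Final inoculum was 10^7 CFU/ml, incubated at 35 °C for 18 h. MIC was the lowest concentration inhibiting visible growth.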

Staphylococcus [2] = assay: Antibacterial activity against methicillin-resistant coagulase-negative Staphylococcus after 18 hrs by NCCLS agar dilution method; outline: as §1
Escherichia coli = assay: Antibacterial activity against Escherichia coli ATCC 25922 after 18 hrs by NCCLS agar dilution method; settings: ATCC 25922, 18 h
Outline: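 Agar dilution per NCCLS on Mueller-Hinton agar, drug dilutions 0.12–64 µg/ml. Linezolid dissolved in 40% water in ethanol, vancomycin in water, test agents in 80% DMSO in water. Inoculum 10^7 CFU/ml (final), incubated 35 °C for 18 h. MIC is the lowest concentration preventing visible growth.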

Staphylococcus aureus [3] = assay: Antibacterial activity against methicillin-resistant Staphylococcus aureus after 18 hrs by NCCLS agar dilution method; outline: as §1
Staphylococcus aureus [4] = assay: Antibacterial activity against Staphylococcus aureus ATCC 25923 after 18 hrs by […] in presence of human plasma; settings: ATCC 25923, Plasma
Outline: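 To gauge plasma protein binding and/or plasma instability, MIC was determined in Mueller-Hinton broth containing 50% human plasma. Linezolid served as a reference agent. Ratio compares this MIC with the MIC obtained without plasma.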

Haemophilus influenzae = assay: Antibacterial activity against Haemophilus influenzae ATCC 49247 after 18 hrs by NCCLS agar dilution method; settings: ATCC 49247, 18 h
Outline: (§2)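 NCCLS agar dilution on Mueller-Hinton agar with 5% sheep blood added to support growth. Drug dilutions 0.12–64 µg/ml. Test agents in 80% DMSO in water, linezolid in 40% water in ethanol. Final inoculum 10^7 CFU/ml, 18 h at 35 °C. MIC read as the lowest concentration with no visible growth.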

Enterococcus [5] = assay: Antibacterial activity against vancomycin-resistant Enterococcus after 18 hrs by NCCLS agar dilution method; outline: as §1
Staphylococcus aureus [6] = assay: Antibacterial activity against Staphylococcus aureus ATCC 25923 after 18 hrs by NCCLS agar dilution method; settings: ATCC 25923, 18 h
Outline: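 Plain Mueller-Hinton agar, agar dilution per NCCLS, concentrations 0.12–64 µg/ml. Test agents in 80% DMSO in water, linezolid in 40% water in ethanol, vancomycin in water. Final inoculum 10^7 CFU/ml, 35 °C for 18 h. MIC = lowest concentration inhibiting visible growth.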

Staphylococcus aureus [7] = assay: Antibacterial activity against methicillin-susceptible Staphylococcus aureus after 18 hrs by NCCLS agar dilution method; outline: as §1
Enterococcus [8] = assay: Antibacterial activity against vancomycin-susceptible Enterococcus after 18 hrs by NCCLS agar dilution method; outline: as §1
Moraxella catarrhalis = assay: Antibacterial activity against Moraxella catarrhalis ATCC 8176 after 18 hrs by NCCLS agar dilution method; settings: ATCC 8176, 18 h; outline: as §2

## Cc1cn(C[C@H]2CN(c3ccc(N4CCN(C(=O)CNC(=O)C(F)(F)F)CC4)c(F)c3)C(=O)O2)nn1
Streptococcus pneumoniae
  MIC: 1 µg/mL (≈ 1.95 µM)
Staphylococcus [1]
  MIC: 4 µg/mL (≈ 7.79 µM)
Staphylococcus [2]
  MIC: 4 µg/mL (≈ 7.79 µM)
Escherichia coli
  MIC: > 64 µg/mL
Staphylococcus aureus [3]
  MIC: 4 µg/mL (≈ 7.79 µM)
Staphylococcus aureus [4]
  MIC: 16 µg/mL
Haemophilus influenzae
  MIC: 32 µg/mL (≈ 62.3 µM)
Enterococcus [5]
  MIC: 4 µg/mL (≈ 7.79 µM)
Staphylococcus aureus [6]
  MIC: 8 µg/mL (≈ 15.6 µM)
Staphylococcus aureus [7]
  MIC: 4 µg/mL (≈ 7.79 µM)
Enterococcus [8]
  MIC: 4 µg/mL (≈ 7.79 µM)
Moraxella catarrhalis
  MIC: 16 µg/mL (≈ 31.2 µM)

## CC(C)(C)OC(=O)NCC(=O)N1CCN(c2ccc(N3C[C@H](Cn4ccnn4)OC3=O)cc2F)CC1
Streptococcus pneumoniae
  MIC: 2 µg/mL (≈ 3.97 µM)
Staphylococcus [1]
  MIC: 2 µg/mL (≈ 3.97 µM)
Staphylococcus [2]
  MIC: 2 µg/mL (≈ 3.97 µM)
Escherichia coli
  MIC: > 64 µg/mL
Staphylococcus aureus [3]
  MIC: 2 µg/mL (≈ 3.97 µM)
Staphylococcus aureus [4]
  MIC: 8 µg/mL
Haemophilus influenzae
  MIC: > 64 µg/mL
Enterococcus [5]
  MIC: 2 µg/mL (≈ 3.97 µM)
Staphylococcus aureus [6]
  MIC: 4 µg/mL (≈ 7.94 µM)
Staphylococcus aureus [7]
  MIC: 2 µg/mL (≈ 3.97 µM)
Enterococcus [8]
  MIC: 2 µg/mL (≈ 3.97 µM)
Moraxella catarrhalis
  MIC: 32 µg/mL (≈ 63.6 µM)

## Cc1cn(C[C@H]2CN(c3ccc(N4CCN(C(=O)CNC(=O)OC(C)(C)C)CC4)c(F)c3)C(=O)O2)nn1
Streptococcus pneumoniae
  MIC: 4 µg/mL (≈ 7.73 µM)
Staphylococcus [1]
  MIC: 4 µg/mL (≈ 7.73 µM)
Staphylococcus [2]
  MIC: 4 µg/mL (≈ 7.73 µM)
Escherichia coli
  MIC: > 64 µg/mL
Staphylococcus aureus [3]
  MIC: 8 µg/mL (≈ 15.5 µM)
Staphylococcus aureus [4]
  MIC: 16 µg/mL
Haemophilus influenzae
  MIC: ≥ 64 µg/mL
Enterococcus [5]
  MIC: 8 µg/mL (≈ 15.5 µM)
Staphylococcus aureus [6]
  MIC: 4 µg/mL (≈ 7.73 µM)
Staphylococcus aureus [7]
  MIC: 4 µg/mL (≈ 7.73 µM)
Enterococcus [8]
  MIC: 4 µg/mL (≈ 7.73 µM)
Moraxella catarrhalis
  MIC: 16 µg/mL (≈ 30.9 µM)

## CC(=O)NCC(=O)N1CCN(c2ccc(N3C[C@H](Cn4ccnn4)OC3=O)cc2F)CC1
Streptococcus pneumoniae
  MIC: 1 µg/mL (≈ 2.24 µM)
Staphylococcus [1]
  MIC: 2 µg/mL (≈ 4.49 µM)
Staphylococcus [2]
  MIC: 2 µg/mL (≈ 4.49 µM)
Escherichia coli
  MIC: > 64 µg/mL
Staphylococcus aureus [3]
  MIC: 4 µg/mL (≈ 8.98 µM)
Staphylococcus aureus [4]
  MIC: 8 µg/mL
Haemophilus influenzae
  MIC: 64 µg/mL (≈ 144 µM)
Enterococcus [5]
  MIC: 2 µg/mL (≈ 4.49 µM)
Staphylococcus aureus [6]
  MIC: 4 µg/mL (≈ 8.98 µM)
Staphylococcus aureus [7]
  MIC: 2 µg/mL (≈ 4.49 µM)
Enterococcus [8]
  MIC: 2 µg/mL (≈ 4.49 µM)
Moraxella catarrhalis
  MIC: 32 µg/mL (≈ 71.8 µM)

## CC(=O)NCC(=O)N1CCN(c2ccc(N3C[C@H](Cn4cc(C)nn4)OC3=O)cc2F)CC1
Streptococcus pneumoniae
  MIC: 1 µg/mL (≈ 2.18 µM)
Staphylococcus [1]
  MIC: 2 µg/mL (≈ 4.35 µM)
Staphylococcus [2]
  MIC: 2 µg/mL (≈ 4.35 µM)
Escherichia coli
  MIC: > 64 µg/mL
Staphylococcus aureus [3]
  MIC: 2 µg/mL (≈ 4.35 µM)
Staphylococcus aureus [4]
  MIC: 8 µg/mL
Haemophilus influenzae
  MIC: 32 µg/mL (≈ 69.6 µM)
Enterococcus [5]
  MIC: 4 µg/mL (≈ 8.71 µM)
Staphylococcus aureus [6]
  MIC: 4 µg/mL (≈ 8.71 µM)
Staphylococcus aureus [7]
  MIC: 2 µg/mL (≈ 4.35 µM)
Enterococcus [8]
  MIC: 2 µg/mL (≈ 4.35 µM)
Moraxella catarrhalis
  MIC: 16 µg/mL (≈ 34.8 µM)

## Cc1cn(C[C@H]2CN(c3ccc(N4CCN(C(=O)CNC(=O)C(Cl)Cl)CC4)c(F)c3)C(=O)O2)nn1
Streptococcus pneumoniae
  MIC: 2 µg/mL (≈ 3.79 µM)
Staphylococcus [1]
  MIC: 4 µg/mL (≈ 7.57 µM)
Staphylococcus [2]
  MIC: 4 µg/mL (≈ 7.57 µM)
Escherichia coli
  MIC: > 64 µg/mL
Staphylococcus aureus [3]
  MIC: 4 µg/mL (≈ 7.57 µM)
Staphylococcus aureus [4]
  MIC: 16 µg/mL
Haemophilus influenzae
  MIC: > 32 µg/mL
Enterococcus [5]
  MIC: 4 µg/mL (≈ 7.57 µM)
Staphylococcus aureus [6]
  MIC: 8 µg/mL (≈ 15.1 µM)
Staphylococcus aureus [7]
  MIC: 4 µg/mL (≈ 7.57 µM)
Enterococcus [8]
  MIC: 4 µg/mL (≈ 7.57 µM)
Moraxella catarrhalis
  MIC: 16 µg/mL (≈ 30.3 µM)

## CCOC(=O)CC(=O)NCC(=O)N1CCN(c2ccc(N3C[C@H](Cn4ccnn4)OC3=O)cc2F)CC1
Streptococcus pneumoniae
  MIC: 2 µg/mL (≈ 3.86 µM)
Staphylococcus [1]
  MIC: 4 µg/mL (≈ 7.73 µM)
Staphylococcus [2]
  MIC: 4 µg/mL (≈ 7.73 µM)
Escherichia coli
  MIC: > 64 µg/mL
Staphylococcus aureus [3]
  MIC: 4 µg/mL (≈ 7.73 µM)
Staphylococcus aureus [4]
  MIC: 16 µg/mL
Haemophilus influenzae
  MIC: 64 µg/mL (≈ 124 µM)
Enterococcus [5]
  MIC: 8 µg/mL (≈ 15.5 µM)
Staphylococcus aureus [6]
  MIC: 8 µg/mL (≈ 15.5 µM)
Staphylococcus aureus [7]
  MIC: 4 µg/mL (≈ 7.73 µM)
Enterococcus [8]
  MIC: 4 µg/mL (≈ 7.73 µM)
Moraxella catarrhalis
  MIC: 32 µg/mL (≈ 61.8 µM)

## CCOC(=O)CC(=O)NCC(=O)N1CCN(c2ccc(N3C[C@H](Cn4cc(C)nn4)OC3=O)cc2F)CC1
Streptococcus pneumoniae
  MIC: 4 µg/mL (≈ 7.53 µM)
Staphylococcus [1]
  MIC: 4 µg/mL (≈ 7.53 µM)
Staphylococcus [2]
  MIC: 4 µg/mL (≈ 7.53 µM)
Escherichia coli
  MIC: > 64 µg/mL
Staphylococcus aureus [3]
  MIC: 4 µg/mL (≈ 7.53 µM)
Staphylococcus aureus [4]
  MIC: 16 µg/mL
Haemophilus influenzae
  MIC: > 64 µg/mL
Enterococcus [5]
  MIC: 4 µg/mL (≈ 7.53 µM)
Staphylococcus aureus [6]
  MIC: 8 µg/mL (≈ 15.1 µM)
Staphylococcus aureus [7]
  MIC: 4 µg/mL (≈ 7.53 µM)
Enterococcus [8]
  MIC: 4 µg/mL (≈ 7.53 µM)
Moraxella catarrhalis
  MIC: > 64 µg/mL
